# PRMT1 inh: PRMT1 methyltransferase inhibitors, primary screen, biochemical, fluorescence polarization; recombinant PRMT1, activity-based probe fluorescence polarization; Protein arginine N-methyltransferase 1 (Homo sapiens), Q99873; AID 652257, 2013; hit rate 1.3% among 370,000; inhibition, % at 2.79 µM;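 active = inhibition above about 21% made by adding two undisclosed values, limit read from the data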
# TCR CD3 inh: inhibitors of human TCR-CD3 interaction, primary screen, biochemical, fluorescence, TAMRA-labeled TCR probe; inhibition, % at 9.4 µM; hit rate 0.37% among 360,000; T-cell receptor (TCR); in the data active = inhibition above about 19%;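 note: recombinant mutant TCR 2C K166C tagged with TAMRA read by polarization; 0% = receptor in buffer alone and 100% = receptor with positive control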
# ABHD4 inh: ABHD4 inhibitors, primary screen, biochemical, fluorescence polarization, mouse | inhibition, % at 8.92 µM | AID 720543, 2013 | purified mABHD4, FP-Rh probe fluorescence polarization | (Lyso)-N-acylphosphatidylethanolamine lipase (Mus musculus), Q8VD66 | hit rate 0.54% among 370,000;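 active = inhibition exceeding the mean over every tested compound plus 3 SD, cut at about 30% in these data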;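 note: 0% = plate median of compound wells and 100% = S159A mutant with DMSO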
# Target sequence (Q8VD66 whole entry, looked up): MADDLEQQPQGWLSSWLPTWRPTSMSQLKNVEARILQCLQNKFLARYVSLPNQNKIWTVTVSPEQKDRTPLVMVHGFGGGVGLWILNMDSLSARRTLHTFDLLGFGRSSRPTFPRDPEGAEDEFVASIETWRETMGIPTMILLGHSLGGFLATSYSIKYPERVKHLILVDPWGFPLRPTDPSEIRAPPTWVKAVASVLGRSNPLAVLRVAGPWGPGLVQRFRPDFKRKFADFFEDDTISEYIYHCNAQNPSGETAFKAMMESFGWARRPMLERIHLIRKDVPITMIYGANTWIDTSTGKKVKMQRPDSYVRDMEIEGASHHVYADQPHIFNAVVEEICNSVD
#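 Material: mouse ABHD4 enzyme, wild type; Benchmarks: S159A mutant high control, sample median low control; Buffer or medium: HEPES pH 7.0, NaCl, Pluronic buffer; Signal: fluorescence polarization; Read-out: percent inhibition of probe binding, normalized to plate controls; Timing: pre-incubation 45 min, probe exposure 60 min, at 25 °C; Dosing: 8.92 µM, single dose.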
# SIAE inh: human SIAE inhibitors, primary screen, biochemical, fluorescence polarization, FP-Rh probe, 1536-well HTS; Sialate O-acetylesterase (Homo sapiens), Q9HAT2; SIAE FP-Rh probe binding; inhibition, % at 9.66 µM; hit rate 0.69% among 370,000; AID 1053197, 2014;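 active = inhibition above a cutoff: mean of compounds within the control limits plus 3 SD of those, cut at about 17% in these data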;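 note: 0% = plate median of compound wells and 100% = probe without SIAE protein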
# HTRA1 inhibitor: HTRA1 serine protease inhibitors, primary screen, biochemical, fluorescence polarization, HTS | Q92743 | inhibition, % at 5.96 µM | hit rate 0.5% among 340,000 | recombinant HTRA1, FP-rhodamine activity-based probe; in the data active = inhibition above about 36%;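 note: 0% = enzyme with DMSO and 100% = wells lacking enzyme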
# PAD4 inh: human PAD4 inhibitors, primary screen, biochemical, fluorescence polarization, 1536-well format; recombinant PAD4, RCA probe fluorescence polarization; inhibition, % at 6.36 µM; hit rate 0.41% among 330,000; AID 485272, 2010;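 active = percent inhibition above a cutoff equal to the mean of all tested compounds plus 3 SD, cut at about 15% in these data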;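 note: 0% = PAD4 with RCA probe and DMSO and 100% = probe without PAD4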
# mABHD4 conf: ABHD4 inhibitors, retest, confirmation, biochemical, fluorescence polarization, mouse; shares compounds with ABHD4 inh; purified mABHD4, FP-Rh probe fluorescence polarization; inhibition, % at 8.92 µM; hit rate 55% among 1,800; AID 720658, 2013;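 active = mean inhibition across replicates above the hit cutoff set in the primary screen, cut at about 30% in these data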;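 note: 0% = wild-type ABHD4 with DMSO and 100% = catalytically dead S159A mutant with DMSO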
# SIAE inh conf: human SIAE inhibitors, retest, confirmation, biochemical, fluorescence polarization, FP-Rh probe, triplicate | shares compounds with SIAE inh | SIAE FP-Rh activity-based probe | inhibition, % at 9.66 µM | hit rate 13% among 2,300;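 active = mean inhibition of the replicates above the hit cutoff set in the primary screen, cut at about 17% in these data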;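 note: 0% = SIAE with DMSO and probe and 100% = probe without SIAE; inhibitors lower polarization as more probe stays unbound to SIAE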
# The depositor's hits bear a star; . = no result given. In the library only some 2.9% were active in any assay of this set; here they are far more common.
SMILES,PRMT1 inh,TCR CD3 inh,ABHD4 inh,SIAE inh,HTRA1 inhibitor,PAD4 inh,mABHD4 conf,others
COc1cc(/C=C/c2nc3ccccc3c(=O)n2-c2ccc(O)cc2)ccc1O,0,3,39*,8,0,-1,45*,
O=[N+]([O-])c1cc(O)c(O)c([N+](=O)[O-])c1,32*,9,74*,6,35,7,50*,
Cc1cccc(-c2nc3ccc(C(=O)N4CCC5(CC4)OCCO5)cc3nc2-c2cccc(C)c2)c1,-4,2,32*,-7,-35,0,48*,
CC(=O)C1=C(C)OC2=C(C(=O)CCC2)[C@@]12C(=O)N(C)c1ccccc12,-2,2,-1,-1,.,.,.,
CC(C)CCP(=O)(O)O,-1,.,6,4,.,.,.,
OCC#CC[N+]1(CC#Cc2ccccc2)CCOCC1,0,4,-1,2,2,-6,.,
CN1C(=O)C(=Cc2cn(CC(=O)N3CCCCC3)c3ccccc23)C(=O)N(C)C1=O,.,.,.,.,-3,-5,.,
CN1c2ccc(Br)cc2[C@@H]2NCC[C@@H]2[C@@H]1CO,-1,.,5,0,.,.,.,
CCCCCCCSc1cc(OC)c(CCN(C)C)cc1OC,-3,9,32*,7,21,1,35*,
CCCCCSc1cc(OC)c(CCN)cc1OC,2,6,11,19*,6,-1,.,SIAE inh conf=2
C[C@]12CC[C@@H]3c4ccc(O)c(O)c4CC[C@H]3[C@@H]1CC[C@@H]2O,35*,11,30*,-7,28,1,19,
COC(=O)C1=C(c2ccc(OCc3ccccc3)cc2)C[C@@H]2CC[C@H]1N2C(=O)NCc1cccc(OC)c1,-1,2,31*,-11,-37,1,35*,
O=P(OCCCl)(OCCCl)OCCCl,3,-4,6,11,.,.,.,
COc1ccc(OC(=O)N(C)C[C@H]2OCc3cnnn3CCCC(=O)N([C@@H](C)CO)C[C@@H]2C)cc1,-7,-3,3,5,.,.,.,
COc1ccc2c(c1O)-c1c(OC)c(OC)cc3c1[C@H](C2)N(C)CC3,0,6,1,1,1,-3,.,
Cc1ccc(-n2c(=S)[nH]c3ccc(C)cc3c2=O)cc1,-2,-6,46*,-4,-2,.,33*,
COc1cc(O)c(C(=O)O)c(-c2cc(O)c(O)cc2C)c1,67*,11,37*,13,21,1,33*,
O=C1NC(=O)C(C2CCOC2=O)N1 (stereo unspecified),-3,-3,3,-10,6,.,.,
CN1C2CCC1C(C(=O)Oc1ccccc1)C(c1ccc(Cl)cc1)C2 (stereo unspecified),-2,4,-1,4,.,.,.,
O=C(N/N=C/c1c(O)n(C2CC2)c(=S)[nH]c1=O)c1ccccc1O,1,11,35*,-22,4,-1,25,
COC(=O)C1=C(c2ccc(OCc3ccccc3)cc2)C[C@@H]2CC[C@H]1N2C(=O)NCc1ccc(C(C)(C)C)cc1,-1,-1,33*,-3,-32,.,50*,
COC(=O)C1=C(c2ccc(OCc3ccccc3)cc2)C[C@@H]2CC[C@H]1N2C(=O)NCc1ccc([N+](=O)[O-])cc1,-3,3,5,-8,0,1,.,
CC(C)C(C(=O)NC(C)(C)C)N1C(=O)CN=C(c2ccccc2)c2ccccc21 (stereo unspecified),1,.,-2,9,.,.,.,
CCOP(=O)(OCC)C(NC(=O)c1ccccc1C)C(Cl)(Cl)Cl (stereo unspecified),-2,-1,-4,19*,6,0,.,SIAE inh conf=2
COc1cc(C2c3cc4c(c(O)c3CC3COC(=O)C32)OCO4)cc(OC)c1OC (stereo unspecified),1,7,-4,5,-6,.,.,
SMILES,PRMT1 inh,TCR CD3 inh,ABHD4 inh,SIAE inh,HTRA1 inhibitor,PAD4 inh,mABHD4 conf,others
CCCCn1c(O)c(/C=N/N2CCOCC2)c(=O)[nH]c1=S,0,4,-1,19*,-3,-1,.,SIAE inh conf=2
COc1cc(C(=S)N2CCOCC2)cc(OC)c1OC(=O)Cc1ccccc1,0,7,-3,19*,-7,-6,.,SIAE inh conf=5
Cc1cc(OCC(=O)N2CCC(C(N)=O)CC2)c2c3c(c(=O)oc2c1)CCCC3,-1,-2,-1,18*,-2,1,.,SIAE inh conf=6
Fc1ccc2nc(-c3ccc(CN4CCC(n5nnc6ccccc65)CC4)cc3)c(-c3ccccc3)nc2c1,-5,-12,-13,-9,.,.,.,
COC(=O)C1=C(c2ccc(OCc3ccccc3)cc2)C[C@@H]2CC[C@H]1N2C(=O)NCc1ccc(OC)cc1,3,-2,41*,-9,-40,.,43*,
C/C(=N\NC(=O)c1ccccc1O)c1c(O)n(C2CCCCC2)c(=O)[nH]c1=O,11,15,37*,-6,17,-4,44*,
N#CC[N+]1(CCCNP2(=O)C=C(c3ccccc3)OC(c3ccccc3)=C2)CCOCC1,-2,0,-1,18*,3,1,.,SIAE inh conf=-4
CC(C)n1c(O)c(C=NCc2cccnc2)c(=O)[nH]c1=S,0,-1,3,13,1,-3,.,
CC1(O)CCC2C3CCC4=CC(=O)CCC4=C3C=CC21C (stereo unspecified),-2,5,-3,19*,-4,.,.,SIAE inh conf=0
CC(=O)OC1CCC2(C)C3CCC4(C)C(OC(C)=O)CCC4C3C(C)C2(O)C1 (stereo unspecified),-2,5,-2,-6,-8,.,.,
COC(=O)C1=C(c2ccc(OCc3ccccc3)cc2)C[C@@H]2CC[C@H]1N2C(=O)NCc1ccc2c(c1)OCO2,0,4,51*,0,-24,.,33*,
O=[N+]([O-])c1ccc(N(CCO)CCO)c2c1no[n+]2[O-],19,-1,-6,-16,6,.,.,
O=[N+]([O-])c1ccc(Nc2ccccc2)cc1,-1,-1,-1,8,-16,-4,.,

# From PubChem BioAssay
